≈ marks a conversion by molar mass, not a printed value.
Columns and labels:
[1] = Half life of the compound; format: ADME
Method in brief: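 Hydrolysis in aqueous buffer, followed by UV absorbance in a cuvette at about 10^-5 M final substrate. For the phenol derivatives, runs were at 46 °C in pH 8.8 buffer because hydrolysis at 32 °C was too slow. Half-lives were taken from plots of log(A∞ − At), or its negative, versus time.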

[2] = Dissociation constant, pKa of the compound; format: physicochemical
[3] = Ratio for partition coefficient, log K in IPM to buffer at pH 4; format: physicochemical; details: IPM/pH 4.0 buffer
[4] = Aqueous solubility of the compound; format: physicochemical; details: water
[5] = Solubility in IPM; format: physicochemical

SMILES | half-life [1] | pKa [2] | log K [3] | solubility [4] | solubility ([5]; IPM, read-out: Solubility) | solubility [5]
COC(=O)N(C)COC(=O)c1ccc(N(C)C)cc1 | 0.00367 h | 5.03 |  |  |  | 
COC(=O)N(C)COc1ccc(C(C)=O)cc1 | 3.15 h | 8.05 |  |  |  | 
COC(=O)N(C)CSc1[nH]cnc2ncnc1-2 | 0.317 h | 7.5 | 0.03 | 1450 µM (≈ 367 µg/mL) | 1350 µM (≈ 342 µg/mL) | 
COC(=O)c1ccc(OCN(C)C(=O)OC)cc1 | 4.83 h | 8.47 |  |  |  | 
COC(=O)N(C)COc1ccc(C#N)cc1 | 2.48 h | 7.95 |  |  |  | 
CCOC(=O)c1ccc(N(COc2ccc([N+](=O)[O-])cc2)C(=O)OC)cc1 | > 24 h |  |  |  |  | 
COC(=O)N(COc1ccc([N+](=O)[O-])cc1)c1ccc(OC)cc1 | 6.67 h |  |  |  |  | 
COC(=O)N(C)COc1ccc(NC(C)=O)cc1 | 60 h | 9.5 | -0.45 | 45700 µM (≈ 11500 µg/mL) | 14100 µM (≈ 3560 µg/mL) | 
COC(=O)N(C)COc1ccc([N+](=O)[O-])cc1 | 0.367 h | 7.14 |  |  |  | 
COC(=O)N(C)COc1ccc(C=O)cc1 | 1.25 h | 7.66 |  |  |  | 
COC(=O)N(C)COc1ccccc1C=O | 0.2 h | 6.79 |  |  |  | 
COC(=O)N(C)Cn1cnc2c1c(=O)n(C)c(=O)n2C | 7 h | 8.6 | -0.04 | 9330 µM (≈ 2620 µg/mL) | 2690 µM (≈ 757 µg/mL) | 
COC(=O)N(COc1ccc([N+](=O)[O-])cc1)c1ccccc1 | 8.65 h |  |  |  |  | 
CC(=O)Nc1ccc(O)cc1 [ACETAMINOPHEN] |  |  | -1.72 | 100000 µM (≈ 15100 µg/mL) |  | 1910 µM (≈ 289 µg/mL)
Sc1ncnc2nc[nH]c12 [MERCAPTOPURINE ANHYDROUS] |  |  | -1.75 | 1120 µM (≈ 170 µg/mL) | 20 µM (≈ 3.04 µg/mL) | 
Cn1c(=O)c2[nH]cnc2n(C)c1=O.O [THEOPHYLLINE] |  |  | -0.51 | 46000 µM | 340 µM | 

From ChEMBL document CHEMBL1138907, “Synthesis, hydrolyses and dermal delivery of N-alkyl-N-alkyloxycarbonylaminomethyl (NANAOCAM) derivatives of phenol, imide and thiol containing drugs” (Bioorg Med Chem Lett, 2006)
